# According to ChEMBL document CHEMBL3868602, “Novel synthetic chalcones induce apoptosis in the A549 non-small cell lung cancer cells harboring a KRAS mutation” (Bioorg Med Chem Lett, 2016):
# The source made the active and inactive calls. The calls are words filed in the database; no cut-off is given here.
# Columns and labels:
# [1] = Cell cycle arrest in human PC3 cells assessed as inhibition of S phase at 1 uM after 24 hrs by propidium iodide staining based flow cytometry; type: functional; conditions: PC-3
# How it was run: (§1)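 Serum-starved 24 h to block in G1/G0, then returned to FBS-containing medium with test agent at 1 μM for a further 24 h. 0.5 × 10^6 treated cells stained with propidium iodide and analysed by flow cytometry, gating G1, S, G2/M plus apoptotic and necrotic populations. n=4–5 repeats.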
# [2] = Cell cycle arrest in human PC3 cells assessed as blockage of G1 phase at 1 uM after 24 hrs by propidium iodide staining based flow cytometry; type: functional; conditions: PC-3; how it was run: as §1
# A549 [3] = assay: (§2) Cytotoxicity against human A549 cells harboring KRAS mutant assessed as increase in apoptotic cells after 72 hrs by crystal violet staining based assay; type: functional, cell-based
# How it was run: (§3)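 Cells exposed 72 h to compound or DMSO vehicle, either at 1 and 10 μM or over 0.033–10 μM dose series. Surviving cells then stained with crystal violet and absorbance read at 562 nm. Effect expressed as % dead/apoptotic cells relative to DMSO, average of triplicates; dose curves n=6, run twice, mean ± SD, giving EC50.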
# A549 [4] = assay: Cytotoxicity against human A549 cells harboring KRAS mutant assessed as increase in apoptotic cells at 1 uM after 72 hrs by crystal violet staining based assay; type: functional, cell-based; how it was run: as §3
# [5] = as §2; type: functional, cell-based; conditions: A549, 72 h; how it was run: as §3
# [6] = Effect on cell cycle in NHBE cells at 1 uM after 24 hrs by propidium iodide staining based flow cytometry; conditions: human; how it was run: as §1
# [7] = Cytotoxicity against human HPAC CRL2119 cells assessed as cell death at 1 uM after 72 hrs by crystal violet staining based assay; type: functional
# How it was run: (§4)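 Cells treated with compound or DMSO vehicle for 72 h at 0.033–10 uM, then stained with crystal violet; absorbance at 562 nm taken as live cell number. Cell death read at 1 uM relative to DMSO controls. n=6, performed twice; mean ± SD.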
# [8] = Therapeutic index, ratio of EC50 for NHBE cells to EC50 for human A549 cells harboring KRAS mutant; type: cell-based; conditions: NHBE cells versus A549 cells harboring KRAS mutant, read-out: Ratio EC50
# How it was run: (§5)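 Ratio computed from EC50 values obtained by 72 h crystal violet survival assays (absorbance 562 nm) in each cell line, divided by the A549 EC50.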
# [9] = Cytotoxicity against mouse Panc02 cells assessed as cell death at 1 uM after 72 hrs by crystal violet staining based assay; type: functional; how it was run: as §4
# A549 [10] = assay: Induction of apoptosis in human A549 cells harboring KRAS mutant assessed as blockage of G2/M transition phase at 1 uM after 24 hrs by propidium iodide staining based flow cytometry; type: functional, cell-based; how it was run: as §1
# Stathmin (Homo sapiens) = biological target: T1, Stathmin (Homo sapiens) (UniProt P16949); assay: Increase in STMN1 phosphorylation in human A549 cells harboring KRAS mutant at 1 uM after 8 hrs by Western blot analysis; type: cell-based
# T1 sequence (whole entry): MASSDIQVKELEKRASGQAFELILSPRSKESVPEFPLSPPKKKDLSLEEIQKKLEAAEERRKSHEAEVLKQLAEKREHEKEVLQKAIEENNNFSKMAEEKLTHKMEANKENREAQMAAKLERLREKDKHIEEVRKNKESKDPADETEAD
# How it was run: (§6)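 A549 cells given serum-containing medium with DMSO or 1 μM compound for 8, 24 or 48 h. Lysates immunoblotted for cyclin A2, cyclin B1, phospho-Rb, total Rb and phospho-STMN1. Two independent experiments.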
# [11] = Cytotoxicity against human A549 cells harboring KRAS mutant assessed as cell death at 1 uM after 72 hrs by crystal violet staining based assay; type: functional; how it was run: as §4
# [12] = Cytotoxicity against human PC3 cells assessed as cell death at 1 uM after 72 hrs by crystal violet staining based assay; type: functional, PC-3; how it was run: as §4
# A549 [13] = assay: Suppression of cyclin A2 level in human A549 cells harboring KRAS mutant at 1 uM after 8 to 48 hrs by Western blot analysis; type: functional, cell-based; how it was run: as §6
# [14] = Cytotoxicity against NHBE cells assessed as decrease in cell viability at 0.01 to 10 uM after 72 hrs by crystal violet staining based assay; type: toxicity; conditions: human; how it was run: as §3
# [15] = biological target: T2, Retinoblastoma-associated protein (Homo sapiens) (UniProt P06400); assay: Inhibition of phosphorylated retinoblastoma protein level in human A549 cells harboring KRAS mutant at 1 uM after 8 to 48 hrs by Western blot analysis; type: cell-based; how it was run: as §6
# T2 sequence (whole entry): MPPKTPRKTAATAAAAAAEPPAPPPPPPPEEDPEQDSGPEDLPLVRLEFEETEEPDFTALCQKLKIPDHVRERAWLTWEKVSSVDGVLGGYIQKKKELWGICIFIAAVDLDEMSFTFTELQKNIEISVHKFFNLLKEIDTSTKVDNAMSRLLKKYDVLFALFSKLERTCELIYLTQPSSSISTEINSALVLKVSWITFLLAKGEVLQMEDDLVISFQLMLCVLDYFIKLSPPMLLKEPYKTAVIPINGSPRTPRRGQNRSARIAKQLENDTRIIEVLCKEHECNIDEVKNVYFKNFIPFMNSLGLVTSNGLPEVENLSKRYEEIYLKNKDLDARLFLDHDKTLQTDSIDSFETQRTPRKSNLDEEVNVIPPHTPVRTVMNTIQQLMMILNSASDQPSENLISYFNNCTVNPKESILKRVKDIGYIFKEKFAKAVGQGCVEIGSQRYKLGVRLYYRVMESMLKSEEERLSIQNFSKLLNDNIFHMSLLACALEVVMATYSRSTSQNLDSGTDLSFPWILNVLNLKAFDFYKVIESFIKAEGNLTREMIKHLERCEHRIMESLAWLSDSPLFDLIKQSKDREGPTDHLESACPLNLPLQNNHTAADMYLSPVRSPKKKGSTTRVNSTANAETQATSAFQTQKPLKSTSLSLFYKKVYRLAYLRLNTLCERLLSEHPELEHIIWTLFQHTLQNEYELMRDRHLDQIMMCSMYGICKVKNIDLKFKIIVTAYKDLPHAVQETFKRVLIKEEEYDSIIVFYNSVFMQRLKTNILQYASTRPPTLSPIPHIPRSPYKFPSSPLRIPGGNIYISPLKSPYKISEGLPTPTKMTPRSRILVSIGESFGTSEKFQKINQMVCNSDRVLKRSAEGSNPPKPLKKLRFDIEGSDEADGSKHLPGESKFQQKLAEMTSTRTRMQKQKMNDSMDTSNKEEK
# [16] = Cytotoxicity against human A549 cells harboring KRAS mutant assessed as apoptotic cells at 10 uM after 72 hrs by crystal violet staining based assay; type: functional; how it was run: as §3
# A549 [17] = assay: Ratio of EC50 for human PC3 cells to EC50 for human A549 cells harboring KRAS mutant; type: functional; how it was run: as §5
# HPAC = assay: Induction of apoptosis in human HPAC CRL2119 cells after 72 hrs by crystal violet staining based assay; type: functional, cell-based; how it was run: as §3
# A549 [18] = assay: Ratio of EC50 for mouse Panc02 cells to EC50 for human A549 cells harboring KRAS mutant; type: functional; how it was run: as §5
# Panc02 = assay: Induction of apoptosis in mouse Panc02 cells after 72 hrs by crystal violet staining based assay; type: functional, cell-based; how it was run: as §3
# PC-3 = assay: Induction of apoptosis in human PC3 cells after 72 hrs by crystal violet staining based assay; type: functional, cell-based; how it was run: as §3
# A549 [19] = assay: Ratio of EC50 for human HPAC CRL2119 cells to EC50 for human A549 cells harboring KRAS mutant; type: functional; how it was run: as §5
SMILES,Activity (A549 [3]),Activity (A549 [4]),EC50 [5] [nM],further results
COc1cc(/C=C2\CCc3ccc(F)cc3C2=O)cc(OC)c1OC,–,–,–,inhibition [1]: Active; Activity [2]: Active
O=C1/C(=C/c2ccc3c(ccn3Cc3ccccc3)c2)CCc2ccc(F)cc21,Dose-dependent effect,–,–,–
CC(C)(C)OC(=O)n1ccc2cc(/C=C3\CCc4ccc(F)cc4C3=O)ccc21,Dose-dependent effect,–,–,–
O=C1/C(=C/c2ccc3[nH]ccc3c2)CCc2ccccc21,Dose-dependent effect,Active,1130,–
CCn1ccc2cc(/C=C3\CCc4ccc(Br)cc4C3=O)ccc21,Dose-dependent effect,–,–,–
COc1ccc2c(c1)C(=O)/C(=C/c1ccc3[nH]ccc3c1)CC2,Dose-dependent effect,Active,550,Activity [6]: Non-Toxic; Activity [7]: <40%; selectivity ratio [8]: > 18; Activity [9]: <40%; Activity (A549 [10]): Active; Activity (Stathmin (Homo sapiens)): Active; Activity [11]: 80%; Activity [12]: <40%; Activity (A549 [13]): Active; Activity [14]: Non-Toxic; inhibition [15]: Active
CCn1ccc2cc(/C=C3\CCc4ccc(OC)cc4C3=O)ccc21,Dose-dependent effect,Active,3000,–
COc1ccc2c(c1)C(=O)/C(=C/c1ccc3ccn(C)c3c1)CC2,Dose-dependent effect,Active,5800,–
CC(C)(C)OC(=O)n1ccc2cc(/C=C3\CCc4ccccc4C3=O)ccc21,Dose-dependent effect,–,–,–
Cn1ccc2cc(/C=C3\CCc4ccc(Br)cc4C3=O)ccc21,Dose-dependent effect,–,–,Activity [16]: 21%
CC(=O)n1ccc2cc(/C=C3\CCc4ccc(F)cc4C3=O)ccc21,Dose-dependent effect,–,–,Activity [16]: 28%
Cn1ccc2ccc(/C=C3\CCc4ccc(Br)cc4C3=O)cc21,Dose-dependent effect,–,–,Activity [16]: 26%
CCn1ccc2cc(/C=C3\CCc4ccccc4C3=O)ccc21,Dose-dependent effect,Active,460,–
Cn1ccc2cc(/C=C3\CCc4ccc(F)cc4C3=O)ccc21,Dose-dependent effect,Active,200,–
O=C1/C(=C/c2ccc3[nH]ccc3c2)CCc2ccc(F)cc21,Dose-dependent effect,Active,270,–
COc1cc2c(cc1OC)C(=O)/C(=C/c1ccc3ccn(C)c3c1)CC2,Dose-dependent effect,Active,10000,–
CCn1ccc2cc(/C=C3\CCc4ccc(F)cc4C3=O)ccc21,Dose-dependent effect,Active,110,"Ratio EC50 (A549 [17]): >4; Activity (HPAC): Dose-dependent effect; EC50 (HPAC): 310 nM; Ratio EC50 (A549 [18]): >4; Activity (Panc02): Dose-dependent effect; EC50 (Panc02; Panc02, 72 h): 590 nM; Activity (PC-3): Dose-dependent effect; EC50 (PC-3; PC-3, 72 h): 450 nM; Ratio EC50 (A549 [19]): 2.8"
CCn1ccc2cc(/C=C3\CCc4cc(OC)c(OC)cc4C3=O)ccc21,Dose-dependent effect,–,–,Activity [16]: 19%
COc1cc2c(cc1OC)C(=O)/C(=C/c1ccc3c(ccn3C)c1)CC2,Dose-dependent effect,–,–,–
COc1ccc2c(c1)C(=O)/C(=C/c1ccc3c(ccn3C)c1)CC2,Dose-dependent effect,Active,3000,–
Cn1ccc2ccc(/C=C3\CCc4ccccc4C3=O)cc21,Dose-dependent effect,Active,470,–
O=C1/C(=C/c2ccc3[nH]ccc3c2)CCc2ccc(Br)cc21,Dose-dependent effect,–,–,Activity [16]: 16%
Cn1ccc2cc(/C=C3\CCc4ccccc4C3=O)ccc21,Dose-dependent effect,Active,470,–
